The results in this text go back to ChEMBL document CHEMBL3868636, “New glutathione peroxidase mimetics-Insights into antioxidant and cytotoxic activity” (Bioorg Med Chem, 2017).

Usually IC50 stands for the midpoint of a concentration-inhibition curve.

Data set [1] relates to DU-145. The data set is described as follows: Inhibition of Akt-phosphorylation in human DU145 cells at 40 uM measured after 0.5 to 2 hrs by Western blot analysis. The data set is classed as cell-based. Summed up:
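Cells treated with 40 μM compound for different times. Floating and attached cells lysed in Tris-HCl pH 7.5/NaCl/Triton X-100/SDS for 40 min on ice. Lysates run on 10–12% SDS-PAGE and blotted to PVDF. Primary antibody applied 1 h at room temperature, detection by ECL. p-Akt quantified by densitometry and normalised to β-actin.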

Data set [2] is described as follows: Antioxidant activity assessed as H2O2 scavenging by measuring remaining dithiothreitol level at 0.1 equivalent after 30 mins by 1H NMR spectroscopy relative to control. The data set is classed as functional. Summed up:
(§1)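 Dithiothreitol oxidation by 30% H2O2 (3.0 eq) in CD3OD, catalysed by Se compound at 0.1 equiv. 1H NMR spectra taken right after H2O2 addition and then at set intervals. Remaining substrate derived from changes in signal integration.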

A short description of data set [3]: Antioxidant activity assessed as H2O2 scavenging by measuring remaining dithiothreitol level after 15 mins at 0.1 equivalent by 1H NMR spectroscopy relative to control. The data set is classed as functional. Summed up:
as §1

A short description of data set [4]: Cytotoxicity against human DU145 cells assessed as reduction in cell viability measured after 24 hrs by SRB assay. It is filed as functional, cell-based. Particulars: DU-145, 24 h. Summed up:
(§2)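 DU-145 cells grown in MEM with 10% FBS, glutamine and pyruvate. PNT1A cells grown in RPMI 1640 with serum. Both seeded at 6.0 x 10^3 cells/well for 24 h, then treated 24 h with graded concentrations up to 40. Triplicate, IC50 calculated.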

Data set [5] can be described thus: Antioxidant activity assessed as H2O2 scavenging by measuring remaining dithiothreitol level at 0.1 equivalent after 5 mins by 1H NMR spectroscopy relative to control. It is filed as functional. Summed up: as §1
Data set [6] can be described thus: Cytotoxicity against human PNT1A cells assessed as reduction in cell viability measured after 24 hrs by SRB assay. It is filed as toxicity, cell-based. Summed up: as §2
Background: In SRB staining, fixed cells bind dye roughly in proportion to their protein.

Data set [7] in a line: Antioxidant activity assessed as H2O2 scavenging by measuring remaining dithiothreitol level at 0.1 equivalent after 60 mins by 1H NMR spectroscopy relative to control. The data set is classed as functional. Summed up:
as §1

Data set [8] can be described thus: Cytotoxicity against human MCF7 cells assessed as reduction in cell viability measured after 24 hrs by MTT assay. It is filed as functional, cell-based. The following applies: MCF7, 24 h. Summed up: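 MCF-7 cells grown in MEM with glutamine, non-essential amino acids, gentamycin and 10% heat-inactivated FBS at 37°C, 5% CO2. Seeded at 10^4 cells/well and left 24 h. Compounds at various concentrations or 0.1% DMSO vehicle for 24 h. MTT added for 2 h at 37°C. Formazan read at 540 nm against untreated control. Run in triplicate, IC50 reported.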

Data set [9] in a line: Antioxidant activity assessed as H2O2 scavenging by measuring remaining dithiothreitol level at 0.1 equivalent after 3 mins by 1H NMR spectroscopy relative to control. It is filed as functional. Summed up: as §1
A short description of data set [10]: Antiproliferative activity against human A549 cells. The data set is classed as functional, cell-based.

Calls of active or inactive are those of the source. The rule behind the calls is not given here. Bounds are passed on as bounds.

As to `CC(C)CCn1[se]c2ccccc2c1=O`, the inhibition entry in data set [1] is “Active”. Moreover, the Activity in data set [2] was 28%; in [3] it was 42%; in [5], 58%; in [7], 13%; in data set [9], 77%. The figures for the 50% inhibitory concentration (IC50) in data set [4] and in data set [8] were 30.4 µM and 29 µM, respectively. Besides, the concentration for half-maximal inhibition (IC50) at 24 h in [6] is more than 40 µM.

With `O=C(O)c1ccc(NC(=O)c2ccccc2[Se][Se]c2ccccc2C(=O)Nc2ccc(C(=O)O)cc2)cc1`, in data set [10], the IC50 was determined as 20 µM.

`C=CCn1[se]c2ccccc2c1=O`: the Activity worked out at 53% in [2]; 58% in data set [3]; 69% in [5]; 41% in data set [7]; 76% in data set [9]. Besides, the IC50 worked out at 10.3 µM in data set [4] and 25.7 µM in data set [8]. Moreover, the IC50 at 24 h in data set [6] is more than 40 µM.

Consider `O=c1c2ccccc2[se]n1C1CCCCC1`, for which the inhibition entry in data set [1] was “Active”. The Activity in data set [2] was 55%; in data set [3], 62%; in data set [5] it was 69%; in data set [7] it was 44%; in data set [9] it was 75%. Moreover, the IC50 in data set [4] amounted to 5.71 µM; in data set [8], 7.31 µM. Also, in data set [6], the IC50 at 24 h was more than 40 µM.

In the case of `Cn1[se]c2ccccc2c1=O`, the Activity in [2] was 11%; in [3], 35%; in data set [5], 65%; in data set [7], 0%; in [9] it was 78%. The 50% inhibitory concentration (IC50) was found to be 30.2 µM in data set [4] and 32.7 µM in data set [8]. For the same compound, in data set [6], the 50% inhibitory concentration (IC50) at 24 h was more than 40 µM.

Consider `C=CCNC(=O)c1ccccc1[Se][Se]c1ccccc1C(=O)NCC=C`, for which the Activity in [2] was 0%; in data set [3], 12%; in data set [5], 36%; in [7], 0%; in [9], 59%. For the same compound, the IC50 in data set [4] came out at 20.4 µM; in data set [8], 125 µM.

As to `CC(C)CCNC(=O)c1ccccc1[Se][Se]c1ccccc1C(=O)NCCC(C)C`, the Activity in data set [2] worked out at 31%; in [3], 38%; in data set [5] it was 49%; in [7] it was 21%; in data set [9] it was 65%. Besides, the values for the IC50 in [4] and in data set [8] were more than 40 µM and more than 500 µM, respectively.

With `CCCCn1[se]c2ccccc2c1=O`, the Activity in data set [2] was 32%; in data set [3], 41%; in [5] it was 59%; in data set [7], 29%; in data set [9], 81%. For the same compound, the IC50 came out at 20.8 µM in [4] and 13.8 µM in [8]. Also, the IC50 at 24 h in data set [6] was more than 40 µM.

Regarding `O=C(NC1CCCCC1)c1ccccc1[Se][Se]c1ccccc1C(=O)NC1CCCCC1`, the Activity came out at 65% in data set [2]; 75% in [3]; 85% in data set [5]; 54% in data set [7]; 92% in [9]. Moreover, the IC50 in [4] is more than 40 µM; in data set [8] it was 90 µM.

Take `O=c1c2ccccc2[se]n1-c1ccccc1`: the Activity was found to be 58% in [2]; 64% in data set [3]; 75% in data set [5]; 52% in [7]; 84% in data set [9].

With `CCCCNC(=O)c1ccccc1[Se][Se]c1ccccc1C(=O)NCCCC`, the Activity was determined as 77% in data set [2]; 82% in [3]; 88% in [5]; 73% in data set [7]; 93% in [9]. Further, the IC50 is more than 40 µM in data set [4] and more than 500 µM in data set [8].
